Assay [1] has as its target T1, T. foetus IMPDH R322E (Tritrichomonas foetus, UniProt P50097, R322E).
T1 sequence (P50097 1-503 R322E): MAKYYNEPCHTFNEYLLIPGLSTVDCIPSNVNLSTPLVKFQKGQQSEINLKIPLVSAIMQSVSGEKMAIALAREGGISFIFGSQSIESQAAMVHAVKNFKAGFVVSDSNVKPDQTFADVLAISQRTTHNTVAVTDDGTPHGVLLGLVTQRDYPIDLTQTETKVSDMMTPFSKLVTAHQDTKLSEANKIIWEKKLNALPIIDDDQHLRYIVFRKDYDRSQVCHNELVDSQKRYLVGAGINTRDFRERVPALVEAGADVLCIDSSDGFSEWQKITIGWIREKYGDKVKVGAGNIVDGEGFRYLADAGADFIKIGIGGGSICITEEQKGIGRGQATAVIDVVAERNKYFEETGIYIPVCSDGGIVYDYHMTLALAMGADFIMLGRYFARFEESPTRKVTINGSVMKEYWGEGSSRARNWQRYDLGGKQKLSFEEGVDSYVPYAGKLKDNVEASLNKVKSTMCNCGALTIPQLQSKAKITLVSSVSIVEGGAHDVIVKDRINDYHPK
Put plainly: Steady-state kinetics, R322E. Format: biochemical. The conditions noted are these: read-out: Km NAD^+, pH 8.0, 25 °C. Put shortly: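 Mutant enzyme was expressed in IMPDH-deficient E. coli H712 and IMP-affinity purified. Assay buffer was 50 mM Tris-Cl pH 8.0, 100 mM KCl, 1 mM DTT, at 25 °C. NADH production was monitored at 340 nm (ε = 6.22 mM−1cm−1). Initial velocities were fitted to Michaelis–Menten or to a form with uncompetitive substrate inhibition, giving Km.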

Assay [2] addresses T2, T. foetus IMPDH wild-type (Tritrichomonas foetus, UniProt P50097). The conditions noted are these: cited from earlier work.
For the next assay, the target named is T3, T. foetus IMPDH Q324A (Tritrichomonas foetus, UniProt P50097, Q324A).
T3 sequence (P50097 1-503 Q324A): T1 sequence (P50097 1-503 R322E) with E322R, Q324A
Description: Steady-state kinetics, Q324A. Format: biochemical.

In assay [3] the target is T1, T. foetus IMPDH R322E. Put plainly: Equilibrium dissociation constant by intrinsic protein fluorescence, R322E. Particulars: assay buffer, 25 °C. The format is binding. Put shortly:
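NAD+ titrated into 0.2–0.3 µM R322E enzyme. The enzyme was expressed in IMPDH-deficient E. coli H712 and IMP-affinity purified. Assay buffer was 50 mM Tris-Cl pH 8.0, 100 mM KCl, 1 mM DTT, at 25 °C. Intrinsic protein fluorescence read at ex 295 / em 344 nm, corrected for inner-filter effect. Nonspecific quenching measured by titrating ligand into L-tryptophan. Kd taken from the corrected binding curve.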

The next assay addresses T4, T. foetus IMPDH E323A (Tritrichomonas foetus, UniProt P50097, E323A).
T4 sequence (P50097 1-503 E323A): T1 sequence (P50097 1-503 R322E) with E322R, E323A
Put plainly: Steady-state kinetics, E323A. The format is biochemical. Particulars: read-out: Km NAD^+, pH 8.0, 25 °C.

The next assay addresses T5, T. foetus IMPDH R322A (Tritrichomonas foetus, UniProt P50097, R322A).
T5 sequence (P50097 1-503 R322A): T1 sequence (P50097 1-503 R322E) with E322A
Put plainly: Steady-state kinetics, R322A. The format is biochemical. The conditions noted are these: read-out: Km NAD^+, pH 8.0, 25 °C.

Assay [4] has as its target T2, T. foetus IMPDH wild-type. Description: Equilibrium dissociation constant by intrinsic protein fluorescence, wild-type. Format: binding. The conditions noted are these: corrected for non-specific quenching, assay buffer, 25 °C.
The target in assay [5] is T1, T. foetus IMPDH R322E. Put plainly: Multiple-inhibitor kinetics with tiazofurin and ADP, R322E. Format: biochemical. Particulars: R322E relative to wild-type. Put shortly: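 Mutant enzymes were expressed in IMPDH-lacking E. coli H712 and purified by IMP-affinity chromatography. Tiazofurin and ADP were varied together in assay buffer (50 mM Tris-Cl pH 8.0, 100 mM KCl, 1 mM DTT) at 25 °C. NADH formation was followed at 340 nm. Initial velocities were fitted to a two-inhibitor equation giving Ki, Kj and interaction constant α.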

Consider 2 compounds from article PMC3005847 (Biochemistry, 2010).

Structures are written as SMILES. Residue numbers refer to the chain shown, from its start.

As usually defined, the Km is the substrate concentration at which the rate is half of its maximum. The Kd is a measure of binding affinity in units of concentration. Lower therefore signals tighter binding. Consider `NC(=O)c1ccc[n+]([C@@H]2O[C@H](COP(=O)([O-])OP(=O)(O)OC[C@H]3O[C@@H](n4cnc5c(N)ncnc54)[C@H](O)[C@@H]3O)[C@@H](O)[C@H]2O)c1` [NAD^+], for which the Michaelis-Menten constant (Km) is 2600 ± 700 µM on T. foetus IMPDH R322E [1]; 150 ± 30 µM in assay [2] (read-out: Km NAD^+); 120 ± 20 µM on T. foetus IMPDH Q324A (read-out: Km NAD^+, pH 8.0, 25 °C); 300 ± 20 µM at T. foetus IMPDH E323A; 910 ± 90 µM on T. foetus IMPDH R322A. Also, the “Kii NAD^+” value in assay [2] (uncompetitive substrate inhibition) is 7 ± 2 mM; at T. foetus IMPDH Q324A (uncompetitive substrate inhibition, pH 8.0, 25 °C), 2.4 ± 0.3 mM. The Kd on T. foetus IMPDH R322E [3] came out at 37 ± 10 µM; in assay [4], 27 ± 6 µM.
With `NC(=O)c1csc([C@@H]2O[C@H](CO)[C@@H](O)[C@H]2O)n1` [TAZ, tiazofurin], the “Decrease in affinity of tiazofurin caused by the mutation (factor)” value at T. foetus IMPDH R322E [5] is listed as above 3.
